Assay results reported in ChEMBL document CHEMBL5724801, “EUbOPEN Chemogenomics Library - Multiplex” (2024).
Several values for one entry are separate records, joined by “and”; a condition that tells them apart may be missing. Equal values may be shown once.

Test system: Fibroblast
Experiment: Multiplex assay against human fibroblast
Type: toxicity, cell-based
Outline: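 Live cells carried four stains from seeding: Hoechst33342, BioTracker Green Microtubule Cytoskeleton Dye, MitoTracker Red and Annexin V Alexa Fluor 680. They were imaged on a CQ1 microscope at 37°C and 5% CO2 after compound addition. Using CellPathfinder machine-learning gating, cells were split into Hoechst high-intensity objects or normal cells, normal cells into healthy, pyknosed or fragmented nuclei, and pyknosed cells into mitotic or apoptotic; tubulin, mitochondrial-mass and membrane-permeability phenotypes are per cents of healthy-nucleus cells.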

[1] = 12 h, 1 µM, compound concentration 1 uM
[2] = 12 h, 10 µM, compound concentration 10 uM
[3] = 24 h, 1 µM, compound concentration 1 uM
[4] = 24 h, 10 µM, compound concentration 10 uM
[5] = 48 h, 1 µM, compound concentration 1 uM
[6] = 48 h, 10 µM, compound concentration 10 uM

CC[C@H]1OC(=O)[C@H](C)[C@@H](O[C@H]2C[C@@](C)(OC)[C@@H](O)[C@H](C)O2)[C@H](C)[C@@H](O[C@@H]2O[C@H](C)C[C@H](N(C)C)[C@H]2O)[C@@]2(C)CC(C)=C(O2)[C@H](C)[C@@H](O)[C@]1(C)O
Population Apoptotic (%) [1]: 37% and 46%
Population Fragmented Nuclei (%) [1]: 13% and 23%
Population Healthy Nuclei (%) [1]: 72% and 57%
Population Hoechst High Intensity Objects (%) [1]: 2% and 3%
Population Membrane Permeable-Phenotype (%) [1]: 0% and 9%
Population Mitochondria Different-Phenotype (%) [1]: 8% and 6%
Population Mitotic Cells (%) [1]: 62% and 53%
Population Normal (%) [1]: 97% and 96%
Population Pyknosed Nuclei (%) [1]: 13% and 18%
Population Tubulin-Different-Phenotype (%) [1]: 40% and 53%
Total Cell Count [1]: 176 and 170
Population Apoptotic (%) [2]: 48% and 40%
Population Fragmented Nuclei (%) [2]: 24% and 41%
Population Healthy Nuclei (%) [2]: 63% and 33%
Population Hoechst High Intensity Objects (%) [2]: 3% and 4%
Population Membrane Permeable-Phenotype (%) [2]: 0% and 14%
Population Mitochondria Different-Phenotype (%) [2]: 25% and 11%
Population Mitotic Cells (%) [2]: 52% and 59%
Population Normal (%) [2]: 96% and 95%
Population Pyknosed Nuclei (%) [2]: 12% and 25%
Population Tubulin-Different-Phenotype (%) [2]: 86% and 73%
Total Cell Count [2]: 205 and 133
Population Apoptotic (%) [3]: 52% and 46%
Population Fragmented Nuclei (%) [3]: 18% and 29%
Population Healthy Nuclei (%) [3]: 69% and 52%
Population Hoechst High Intensity Objects (%) [3]: 4% and 3%
Population Membrane Permeable-Phenotype (%) [3]: 0% and 7%
Population Mitochondria Different-Phenotype (%) [3]: 7% and 5%
Population Mitotic Cells (%) [3]: 47% and 53%
Population Normal (%) [3]: 95% and 96%
Population Pyknosed Nuclei (%) [3]: 12% and 17%
Population Tubulin-Different-Phenotype (%) [3]: 45% and 36%
Total Cell Count [3]: 173 and 176
Population Apoptotic (%) [4]: 52% and 46%
Population Fragmented Nuclei (%) [4]: 22% and 40%
Population Healthy Nuclei (%) [4]: 69% and 39%
Population Hoechst High Intensity Objects (%) [4]: 2% and 1%
Population Membrane Permeable-Phenotype (%) [4]: 0% and 8%
Population Mitotic Cells (%) [4]: 47% and 53%
Population Normal (%) [4]: 97% and 98%
Population Pyknosed Nuclei (%) [4]: 8% and 20%
Population Tubulin-Different-Phenotype (%) [4]: 89% and 81%
Total Cell Count [4]: 199 and 127
Population Apoptotic (%) [5]: 55% and 56%
Population Fragmented Nuclei (%) [5]: 17% and 32%
Population Healthy Nuclei (%) [5]: 71% and 54%
Population Hoechst High Intensity Objects (%) [5]: 3% and 2%
Population Membrane Permeable-Phenotype (%) [5]: 0% and 7%
Population Mitochondria Different-Phenotype (%) [5]: 9% and 5%
Population Mitotic Cells (%) [5]: 44% and 43%
Population Normal (%) [5]: 96% and 97%
Population Pyknosed Nuclei (%) [5]: 11% and 13%
Population Tubulin-Different-Phenotype (%) [5]: 57% and 56%
Total Cell Count [5]: 168 and 173
Population Apoptotic (%) [6]: 84% and 58%
Population Fragmented Nuclei (%) [6]: 24% and 43%
Population Healthy Nuclei (%) [6]: 68% and 47%
Population Hoechst High Intensity Objects (%) [6]: 8% and 7%
Population Membrane Permeable-Phenotype (%) [6]: 0% and 6%
Population Mitotic Cells (%) [6]: 15% and 41%
Population Normal (%) [6]: 91% and 92%
Population Pyknosed Nuclei (%) [6]: 6% and 9%
Population Tubulin-Different-Phenotype (%) [6]: 91% and 78%
Total Cell Count [6]: 216 and 139

CCCOc1ccc2[nH]cc(C3=CCNCC3)c2n1.Cl
Population Apoptotic (%) [1]: 42% and 48%
Population Fragmented Nuclei (%) [1]: 13% and 25%
Population Healthy Nuclei (%) [1]: 71% and 52%
Population Hoechst High Intensity Objects (%) [1]: 2% and 0%
Population Membrane Permeable-Phenotype (%) [1]: 0% and 8%
Population Mitochondria Different-Phenotype (%) [1]: 6% and 2%
Population Mitotic Cells (%) [1]: 57% and 51%
Population Normal (%) [1]: 97% and 99%
Population Pyknosed Nuclei (%) [1]: 15% and 21%
Population Tubulin-Different-Phenotype (%) [1]: 27% and 47%
Total Cell Count [1]: 143 and 137
Population Apoptotic (%) [2]: 70% and 40%
Population Fragmented Nuclei (%) [2]: 16% and 31%
Population Healthy Nuclei (%) [2]: 70% and 48%
Population Hoechst High Intensity Objects (%) [2]: 4% and 2%
Population Membrane Permeable-Phenotype (%) [2]: 0% and 1%
Population Mitochondria Different-Phenotype (%) [2]: 12% and 10%
Population Mitotic Cells (%) [2]: 29% and 60%
Population Normal (%) [2]: 95% and 97%
Population Pyknosed Nuclei (%) [2]: 13% and 20%
Population Tubulin-Different-Phenotype (%) [2]: 41% and 59%
Total Cell Count [2]: 133 and 125
Population Apoptotic (%) [3]: 57% and 38%
Population Fragmented Nuclei (%) [3]: 14% and 28%
Population Healthy Nuclei (%) [3]: 76% and 52%
Population Hoechst High Intensity Objects (%) [3]: 2% and 0%
Population Membrane Permeable-Phenotype (%) [3]: 0% and 5%
Population Mitochondria Different-Phenotype (%) [3]: 6% and 5%
Population Mitotic Cells (%) [3]: 42% and 61%
Population Normal (%) [3]: 97% and 100%
Population Pyknosed Nuclei (%) [3]: 9% and 18%
Population Tubulin-Different-Phenotype (%) [3]: 20% and 40%
Total Cell Count [3]: 155 and 140
Population Apoptotic (%) [4]: 61% and 50%
Population Fragmented Nuclei (%) [4]: 23% and 20%
Population Healthy Nuclei (%) [4]: 64% and 68%
Population Hoechst High Intensity Objects (%) [4]: 1% and 2%
Population Membrane Permeable-Phenotype (%) [4]: 0% and 4%
Population Mitochondria Different-Phenotype (%) [4]: 12% and 8%
Population Mitotic Cells (%) [4]: 38% and 50%
Population Normal (%) [4]: 98% and 97%
Population Pyknosed Nuclei (%) [4]: 11%
Population Tubulin-Different-Phenotype (%) [4]: 36% and 61%
Total Cell Count [4]: 159 and 107
Population Apoptotic (%) [5]: 69% and 64%
Population Fragmented Nuclei (%) [5]: 17% and 36%
Population Healthy Nuclei (%) [5]: 74% and 53%
Population Hoechst High Intensity Objects (%) [5]: 2% and 4%
Population Membrane Permeable-Phenotype (%) [5]: 0% and 5%
Population Mitochondria Different-Phenotype (%) [5]: 5% and 2%
Population Mitotic Cells (%) [5]: 30% and 35%
Population Normal (%) [5]: 97% and 95%
Population Pyknosed Nuclei (%) [5]: 8% and 9%
Population Tubulin-Different-Phenotype (%) [5]: 23% and 40%
Total Cell Count [5]: 162 and 147
Population Apoptotic (%) [6]: 73% and 60%
Population Fragmented Nuclei (%) [6]: 21% and 32%
Population Healthy Nuclei (%) [6]: 65% and 62%
Population Hoechst High Intensity Objects (%) [6]: 2% and 5%
Population Membrane Permeable-Phenotype (%) [6]: 0% and 4%
Population Mitochondria Different-Phenotype (%) [6]: 9% and 13%
Population Mitotic Cells (%) [6]: 26% and 40%
Population Normal (%) [6]: 97% and 94%
Population Pyknosed Nuclei (%) [6]: 13% and 4%
Population Tubulin-Different-Phenotype (%) [6]: 45% and 44%
Total Cell Count [6]: 150 and 116
